Experimental data reported in ChEMBL document CHEMBL2346503, “Synthesis and evaluation of novel (18)F-labeled spirocyclic piperidine derivatives as σ1 receptor ligands for positron emission tomography imaging” (J Med Chem, 2013).

Experiments:
[1] = Stability of the compound in mouse plasma at 37 degC up to 4 hrs; assay type: ADME, cell-free
Procedure, shortened: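 The radiotracer (3.7 MBq in 100 μL water) was added to 1 mL of freshly prepared murine plasma and incubated at 37 °C for 4 h. Radiochemical purity was assayed by HPLC at 1, 2 and 4 h.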

[2] = Chemical stability of the compound at room temperature up to 4 hrs; assay type: physicochemical
Procedure, shortened: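 Radiotracer (3.7 MBq in 100 μL water) was added to 1 mL of 80% ethanol or 0.9% NaCl and held at room temperature for 4 h. Radiochemical purity was checked by HPLC at 1, 2 and 4 h.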

[3] = system: Cortex; assay: Drug uptake in Sprague-Dawley rat temporal cortex auditory area at 12.2 MBq, iv after 60 mins by autoradiography; assay type: ADME, organism-based; details: in vivo, 1 h
Procedure, shortened: (§1)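 [¹⁸F]-labelled tracer (0.2 mL, 12.2 MBq) given intravenously to conscious Sprague-Dawley rats (n = 3). Each rat was killed by cervical dislocation 60 min after injection. The brain was removed and frozen in liquid nitrogen, and 20 μm coronal sections were cut on a cryostat for ex vivo autoradiography of regional radioactivity.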

[4] = Metabolic stability in ICR mouse liver at 18.5 MBq, iv after 30 mins by HPLC analysis; assay type: ADME, organism-based; details: read-out: Stability
Procedure, shortened: (§2)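 Male ICR mice given radiotracer iv (18.5 MBq, 0.2 mL), killed at 30 min. Brain and liver were homogenized in ice-cold PBS (0.01 M, pH 7.4) and extracted with ice-cold MeCN. Supernatants were filtered, concentrated and analysed by radio-HPLC on a C18 column, acetonitrile/water with 0.1% TFA (45:55), 1 mL/min.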

[5] = system: Liver; assay: Metabolic stability in ICR mouse liver assessed as retention time at 18.5 MBq, iv by HPLC analysis; assay type: ADME, organism-based; details: in vivo; procedure, shortened: as §2
[6] = system: Brain; assay: Metabolic stability in ICR mouse brain at 18.5 MBq, iv after 30 mins by HPLC analysis; assay type: ADME, organism-based; details: in vivo, 0.5 h; procedure, shortened: as §2
[7] = system: Rattus norvegicus; assay: Biodistribution in Sprague-Dawley rat internal capsule at 23 MBq, iv after 60 mins by microPET imaging/CT study in presence of haloperidol; assay type: ADME, organism-based; details: in vivo, 1 h
Procedure, shortened: (§3)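 Sprague-Dawley rats under isoflurane (1.5–2.5%) in oxygen received 23 MBq radiotracer (0.2 mL saline) via tail vein. Blocking animals were pre-injected with haloperidol (0.2 mL, 1 mg/kg) 5 min before the tracer. MicroPET emission was acquired for 30 min starting 60 min post-injection, followed by a 5 min CT scan; images were summed over 60–90 min.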

[8] = system: Cerebellum; assay: Biodistribution in Sprague-Dawley rat cerebellum at 23 MBq, iv after 60 mins by microPET imaging/CT study in presence of haloperidol; assay type: ADME, organism-based; details: in vivo, 1 h; procedure, shortened: as §3
[9] = system: Rattus norvegicus; assay: Biodistribution in Sprague-Dawley rat pontine reticular nucleus at 23 MBq, iv after 60 mins by microPET imaging/CT study in presence of haloperidol; assay type: ADME, organism-based; details: in vivo, 1 h; procedure, shortened: as §3
[10] = system: Cortex; assay: Biodistribution in Sprague-Dawley rat cortex at 23 MBq, iv after 60 mins by microPET imaging/CT study in presence of haloperidol; assay type: ADME, organism-based; details: in vivo, 1 h; procedure, shortened: as §3
[11] = system: Midbrain; assay: Biodistribution in Sprague-Dawley rat midbrain at 23 MBq, iv after 60 mins by microPET imaging/CT study in presence of haloperidol; assay type: ADME, organism-based; details: in vivo, 1 h; procedure, shortened: as §3
[12] = system: Rattus norvegicus; assay: Biodistribution in Sprague-Dawley rat olfactory bulb at 23 MBq, iv after 60 mins by microPET imaging/CT study; assay type: ADME, organism-based; details: in vivo, 1 h; procedure, shortened: as §3
[13] = system: Cortex; assay: Biodistribution in Sprague-Dawley rat cortex at 23 MBq, iv after 60 mins by microPET imaging/CT study; assay type: ADME, organism-based; details: in vivo, 1 h; procedure, shortened: as §3
[14] = system: Rattus norvegicus; assay: Biodistribution in Sprague-Dawley rat pontine reticular nucleus at 23 MBq, iv after 60 mins by microPET imaging/CT study; assay type: ADME, organism-based; details: in vivo, 1 h; procedure, shortened: as §3
[15] = system: Thalamus; assay: Biodistribution in Sprague-Dawley rat thalamus at 23 MBq, iv after 60 mins by microPET imaging/CT study; assay type: ADME, organism-based; details: in vivo, 1 h; procedure, shortened: as §3
[16] = system: Midbrain; assay: Biodistribution in Sprague-Dawley rat midbrain at 23 MBq, iv after 60 mins by microPET imaging/CT study; assay type: ADME, organism-based; details: in vivo, 1 h; procedure, shortened: as §3
[17] = system: Nucleic Acid; assay: Ratio of drug uptake in Sprague-Dawley rat hippocampus to cerebellum at 12.2 MBq, iv after 60 mins by autoradiography; assay type: ADME, organism-based; details: in vivo, 1 h
[18] = system: Nucleic Acid; assay: Ratio of drug uptake in Sprague-Dawley rat interior coliculus to cerebellum at 12.2 MBq, iv after 60 mins by autoradiography; assay type: ADME, organism-based; details: in vivo, 1 h
[19] = system: Nucleic Acid; assay: Ratio of drug uptake in Sprague-Dawley rat thalamus to cerebellum at 12.2 MBq, iv after 60 mins by autoradiography; assay type: ADME, organism-based; details: in vivo, 1 h
[20] = system: Nucleic Acid; assay: Ratio of drug uptake in Sprague-Dawley rat frontal cortex to cerebellum at 12.2 MBq, iv after 60 mins by autoradiography; assay type: ADME, organism-based; details: in vivo, 1 h
[21] = Drug uptake in Sprague-Dawley rat paramedian lobule at 12.2 MBq, iv after 60 mins by autoradiography; assay type: ADME, organism-based; details: in vivo, 1 h; procedure, shortened: as §1
[22] = Drug uptake in Sprague-Dawley rat vermian lobule at 12.2 MBq, iv after 60 mins by autoradiography; assay type: ADME, organism-based; details: in vivo, 1 h; procedure, shortened: as §1
[23] = Drug uptake in Sprague-Dawley rat white matter at 12.2 MBq, iv after 60 mins by autoradiography; assay type: ADME, organism-based; details: in vivo, 1 h; procedure, shortened: as §1
[24] = system: Thalamus; assay: Drug uptake in Sprague-Dawley rat thalamus at 12.2 MBq, iv after 60 mins by autoradiography; assay type: ADME, organism-based; details: in vivo, 1 h; procedure, shortened: as §1
[25] = system: Hypothalamus; assay: Drug uptake in Sprague-Dawley rat hypothalamus at 12.2 MBq, iv after 60 mins by autoradiography; assay type: ADME, organism-based; details: in vivo, 1 h; procedure, shortened: as §1
[26] = system: Cortex; assay: Drug uptake in Sprague-Dawley rat visual cortex at 12.2 MBq, iv after 60 mins by autoradiography; assay type: ADME, organism-based; details: in vivo, 1 h; procedure, shortened: as §1
[27] = system: Cortex; assay: Drug uptake in Sprague-Dawley rat cortex at 12.2 MBq, iv after 60 mins by autoradiography; assay type: ADME, organism-based; details: in vivo, 1 h; procedure, shortened: as §1
[28] = system: Brain; assay: Biodistribution in ICR mouse brain assessed as reduction in radiotracer uptake at 370 kBq, iv after 60 minutes by gamma-counting analysis in presence of fluvoxamine; assay type: ADME, organism-based; details: in vivo, 1 h
Procedure, shortened: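 Male ICR mice got saline or a blocker (haloperidol, (S)-(−)-raclopride, fluvoxamine or tamoxifen; 0.1 mL, 2.2 μmol/kg) via tail vein 5 min before 370 kBq tracer iv. Brain was γ-counted at 60 min and compared with saline controls by two-tailed Student's t test, p ≤ 0.05.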

[29] = system: Spleen; assay: Biodistribution in ICR mouse spleen assessed as reduction in radiotracer uptake at 370 kBq, iv after 60 minutes by gamma-counting analysis in presence of SA4503 relative to control; assay type: ADME, organism-based; set-up: scale not given: the % may be the effect or the level left; details: in vivo, 1 h
Procedure, shortened: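 Male ICR mice were given saline or SA4503 (0.1 mL; 2, 5 or 10 μmol/kg) via tail vein 5 min before [18F]radiotracer (370 kBq, 0.1 mL, iv). Killed at 60 min. Organs were gamma-counted as % ID/g and reduction was computed versus saline controls. Two-tailed independent Student's t test, p ≤ 0.05.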

[30] = system: Kidney; assay: Biodistribution in ICR mouse kidney assessed as reduction in radiotracer uptake at 370 kBq, iv after 60 minutes by gamma-counting analysis in presence of SA4503 relative to control; assay type: ADME, organism-based; set-up: scale not given: the % may be the effect or the level left; details: in vivo, 1 h
Procedure, shortened: (§4)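 Male ICR mice got saline or SA4503 (0.1 mL; 2, 5, 10 or 2.2 μmol/kg) via tail vein 5 min before 370 kBq tracer (0.1 mL) iv. They were decapitated at 60 min and tissues γ-counted. Percent change was taken against saline controls, with two-tailed Student's t test, p ≤ 0.05.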

[31] = system: Brain; assay: Biodistribution in ICR mouse brain assessed as reduction in radiotracer uptake at 370 kBq, iv after 60 minutes by gamma-counting analysis in presence of SA4503 relative to control; assay type: ADME, organism-based; set-up: scale not given: the % may be the effect or the level left; details: in vivo, 1 h; procedure, shortened: as §4

With `[18F]CCOc1ccc(CN2CCC3(CC2)OCc2ccccc23)cc1` the Stability [1] was “Stable”, the Stability [2] was “Stable” and the Drug uptake [3] was “Active”. For the same compound, the remaining at 0.5 h [4] was 40.3%, the Retention_time [5] was 7.72 min and the Stability [6] was “Stable”. The Drug uptake [7] was “Active”, the Drug uptake [8] was “Active” and the Drug uptake [9] was “Active”. For the same compound, the Drug uptake [10] was “Active”, the Drug uptake [11] was “Active” and the Drug uptake [12] was “Active”. For the same compound, the Drug uptake [13] was “Active”, the Drug uptake [14] was “Active” and the Drug uptake [15] was “Active”. The Drug uptake [16] was “Active”, the Ratio [17] was 1.22 and the Ratio [18] was 1.3. For the same compound, the Ratio [19] was 1.38, the Ratio [20] was 1.5 and the Drug uptake [21] was “Active”. For the same compound, the Drug uptake [22] was “Active”, the Drug uptake [23] was “Active” and the Drug uptake [24] was “Active”. The Drug uptake [25] was “Active”, the Drug uptake [26] was “Active” and the Drug uptake [27] was “Active”. For the same compound, the Drug uptake [28] was “Active”, the Activity [29] was 29% and the Activity [30] was 57%. The Activity [31] was 46%.
